# UBC13 polyUb: blocks human UBC13 polyubiquitin chain formation. AID 485273. TR-FRET. inhibition, % at 20 µM. 0.47% of 330,000 active. P61088; in the data active = inhibition above about 45%, passing the limit was not always enough
# MEKK2mut PB1 HTS: signal of MEK5 binding to mutant human MEKK2 PB1 domain | bead flow cytometry, Alexa488-MEK5 binding to MEKK2 mutant | percent response, % at 10 µM | 0.35% of 290,000 active; in the data active = percent response above about 24%, passing the limit was not always enough
# PREPL inhibitor: inhibits the human prolyl oligopeptidase-like enzyme; recombinant PREPL, fluorescence polarization activity-based probe; inhibition, % at 5.96 µM; 0.68% of 320,000 active; Q4J6C6; in the data active = inhibition above about 43%;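 also: 0% = enzyme with DMSO and 100% = wells lacking enzyme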
# Target sequence (Q4J6C6 whole entry, looked up): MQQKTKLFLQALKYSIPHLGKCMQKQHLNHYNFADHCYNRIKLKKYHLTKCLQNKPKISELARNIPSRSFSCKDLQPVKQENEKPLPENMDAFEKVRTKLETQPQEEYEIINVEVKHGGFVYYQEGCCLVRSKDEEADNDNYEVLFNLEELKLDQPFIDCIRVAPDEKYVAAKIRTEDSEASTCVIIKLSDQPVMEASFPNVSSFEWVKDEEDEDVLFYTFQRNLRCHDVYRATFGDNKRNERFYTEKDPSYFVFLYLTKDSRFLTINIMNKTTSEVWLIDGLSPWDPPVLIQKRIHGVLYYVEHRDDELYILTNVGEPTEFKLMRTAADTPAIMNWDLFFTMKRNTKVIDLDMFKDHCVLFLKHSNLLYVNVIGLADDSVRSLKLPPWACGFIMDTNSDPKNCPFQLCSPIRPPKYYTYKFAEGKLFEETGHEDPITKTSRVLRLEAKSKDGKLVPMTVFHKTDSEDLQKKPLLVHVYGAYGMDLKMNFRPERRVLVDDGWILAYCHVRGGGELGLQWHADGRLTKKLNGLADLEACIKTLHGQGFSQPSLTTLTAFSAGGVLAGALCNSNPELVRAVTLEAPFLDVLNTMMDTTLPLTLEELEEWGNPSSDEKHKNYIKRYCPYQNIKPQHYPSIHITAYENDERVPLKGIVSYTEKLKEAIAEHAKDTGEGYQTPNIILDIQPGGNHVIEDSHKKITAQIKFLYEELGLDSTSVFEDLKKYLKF
# MEKK3 PB1 HTS: MEKK3-MEK5 PB1 interaction, increase or decrease. Q99759. bead-based flow cytometry, Alexa488-MEK5 binding to MEKK3; actives lie on both sides; 0 = blocked by unlabeled MEK5, 100 = vehicle. binding response (% of control), % at 10 µM. 1.4% of 290,000 active. AID 1529;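 active = binding response more than 3 SD above or below the average of its plate-row segment, actives on both sides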;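 also: Alexa488 bead fluorescence after subtracting the streptavidin-only scavenger bead signal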
# MEKK2wt PB1 HTS: raises or lowers MEK5 binding to wildtype human MEKK2 PB1 domain. AID 1531. bead flow cytometry, Alexa488-MEK5 binding to MEKK2 WT; actives lie on both sides. binding response (% of control), % at 10 µM. 1.1% of 290,000 active; in the data active = binding response below about 67% or above about 130%
# Apaf1 inhib: blocks human Apaf-1 apoptosome activity; 0.71% of 330,000 active; O14727; AID 489030; inhibition, % at 20 µM; reconstituted apoptosome caspase-3 activity, DEVD-Rh110 fluorescence; active = inhibition of at least 40% at 20 µM;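 also: plate controls were DMSO wells for no effect and DEVD-CHO caspase inhibitor wells for full effect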
#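 Medium: Hepes buffer, pH 7.5 / System: biochemical Apaf-1 apoptosome reconstitution / Measured by: Rh110 fluorescence, excitation 480 nm, emission 540 nm / Times: compound with Apaf-1, dATP, procaspase-3 30 min, then 50 min reaction, room temperature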
# MEKK2wt confirm: raises or lowers MEK5 binding to wildtype human MEKK2, retest; 2.4% of 5,900 active; bead flow cytometry, Alexa488-MEK5 binding to MEKK2 WT; actives lie on both sides; binding response (% of control), % at 10 µM; shares compounds with MEKK3 PB1 HTS; in the data active = binding response below about 16% or above about 210%; inactive = in between
# MEKK2mut-MEK5: signal of MEK5 binding to mutant human MEKK2, retest. shares compounds with MEKK3 PB1 HTS. bead flow cytometry, Alexa488-MEK5 binding to MEKK2 mutant. percent response, % at 10 µM. 2% of 5,900 active; in the data active = percent response mostly above about 71%, no sharp cut-off; inactive = mostly below about 38%;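 also: higher means compound restores mutant binding toward wildtype level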
# MEKK3 confirm: MEKK3-MEK5 PB1 inhibition, single concentration confirmation. shares compounds with MEKK3 PB1 HTS. bead flow cytometry, Alexa488-MEK5 binding to MEKK3; stronger effect = lower value. binding response (% of control), % at 10 µM. 1.8% of 5,900 active;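 active = binding response below 72% of control, or above a set upper limit, though filed actives all read lower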;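 also: 100% = DMSO only wells and 0% = binding blocked by excess unlabeled MEK5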
# An asterisk follows results filed as active; x = no result shown; [ ] = dose if it differs, or a comment. Rows were chosen to be rich in hits. Some 3.1% of all compounds tested hit in one or more screens of this group.
SMILES,UBC13 polyUb,MEKK2mut PB1 HTS,PREPL inhibitor,MEKK3 PB1 HTS,MEKK2wt PB1 HTS,Apaf1 inhib,MEKK2wt confirm,MEKK2mut-MEK5,MEKK3 confirm
COCCCNC(=O)Cn1c(=O)n(CC(=O)NCCc2ccc(OC)c(OC)c2)c(=O)c2sccc21,-2,x,3,x,x,-22,x,x,x
Cc1csc2nc(NC(=O)c3ccccc3)sc(=O)c12,5,27,0,130*,116,-12,100,3,100
CCN(CC)CCCNc1nc2ccccc2c2nc(-c3ccncc3)nn12,15,1,-54,101,105,0,x,x,x
Cc1ccc(NC(=O)CSc2n[nH]c(C)c2[N+](=O)[O-])cc1,7,-2,-10,101,100,-10,x,x,x
Nc1nc2n(n1)C(c1ccccc1)CC(c1ccc(F)cc1)N2 (centres undefined),0,4,43,102,103,-9,x,x,x
COc1ccccc1NC(=O)c1ccc(N)cc1,5,-7,10,89,88,0,x,x,x
Cc1ccccc1CN(C)CC(=O)Nc1c(C)cccc1C(C)C,2,-24,22,72*[inhibitor],71,16,107,4,104
Cc1cc(C)cc(N(CC(=O)NCc2ccc(F)cc2)C(=O)c2snc(C(N)=O)c2N)c1,12,1,9,101,99,7,x,x,x
O=C(Nc1ccccc1)/C(=C\c1ccccc1)NC(=O)c1ccco1,3,-9,-3,97,97,-16,x,x,x
O=C(CSCC(=O)NC1CCCC1)Nc1ccccc1,-6,1,-1,128*,106,15,97,-3,100
CCC(=O)c1cn(CC(=O)Nc2ccc(C)cc2)c2ccccc12,1,8,-2,99,103,-10,x,x,x
CSc1cccc(NC(=S)N2CCC(N(C)C(C)C)CC2)c1,-3,-12,-5,50*[inhibitor],63,6,102,-4,101
CCN(CC)CCNC(=O)C(=O)NCC1OCCN1S(=O)(=O)c1cccs1 (centres undefined),16,20,-4,103,137*,15,109,5,101
O=c1[nH]c(-c2ccccc2)nnc1-c1ccccc1,1,-13,-5,94,98,-6,x,x,x
O=c1cc(CSc2ccccc2)nc(-c2ccncc2)[nH]1,-3,-15,2,46*[inhibitor],61,-17,100,8,100
Cc1ccccc1C(=O)Nc1nc2c(C)csc2c(=O)s1,12,25,19,128*,107,7,94,-10,97
CS(=O)(=O)c1ccc(C(=O)OCC(=O)c2ccc(Cl)s2)cc1,-10,x,-5,x,x,3,x,x,x
O=C(NCCc1ccccc1)c1ccc2nc(N3CCOCC3)sc2c1,6,-2,12,102,98,7,x,x,x
CCCCOc1ccc(CC(=O)NCC(=O)O)cc1,3,-2,-5,57*[inhibitor],92,-10,99,3,105
CCC(C)NCCCOc1c(C)cc(C)cc1Br (centres undefined),13,1,-28,147*,111,-3,109,4,103
Cc1cccn2c(=O)c(/C=C(\C#N)C(=O)NC3CCS(=O)(=O)C3)c(N3CCC(C)CC3)nc12 (centres undefined),-4,-1,-5,131*,104,-14,102,-1,105
C[C@@H]1CN([C@@H](C)CO)C(=O)Cc2cc(NC(=O)Nc3ccc(F)cc3)ccc2O[C@@H]1CN(C)Cc1ccc(Cl)c(Cl)c1,-16,x,14,x,x,22,x,x,x
O=C(COC(=O)C1(c2ccc(F)cc2)CCCC1)Nc1ncc(C(F)(F)F)cc1Cl,6,2,-2,133*,111,12,101,-2,102
Cc1ccc2[nH]c(C(=O)N3CCCCC3)cc2c1,-1,1,0,100,103,0,x,x,x
OCc1ccccc1OCCCN1CCC(Cc2ccccc2)CC1,10,24*,27,112,194*,3,142,18,102
SMILES,UBC13 polyUb,MEKK2mut PB1 HTS,PREPL inhibitor,MEKK3 PB1 HTS,MEKK2wt PB1 HTS,Apaf1 inhib,MEKK2wt confirm,MEKK2mut-MEK5,MEKK3 confirm
COC(=O)c1ccc(Cn2nc(-c3ccc(C)cc3)ccc2=O)cc1,-4,1,-48,102,103,16,x,x,x
COCCN(Cc1cc2cc(C)ccc2[nH]c1=O)S(=O)(=O)c1ccc(Cl)cc1,4,-2,-6,96,94,15,x,x,x
COc1ccccc1OCCNC(=O)c1cccc(S(=O)(=O)NCc2ccccc2)c1,-2,x,11,x,x,21,x,x,x
COc1ccc(Nc2cc(C(=O)NCc3ccco3)c3ccccc3n2)c(OC)c1,-8,1,16,133*,107,18,99,0,101
Cc1cc(C)n2nc(-c3ccsc3-n3c(C)ccc3C)cc2n1,-10,1,12,94,9.0*[inhibitor],5,96,3,103
COC(=O)c1cc(NC(=S)NC(=O)c2ccccc2)ccc1N1CCOCC1,0,7,15,104,111,-8,x,x,x
CC(C)C(NC(=S)NCc1ccccc1)C(=O)O (centres undefined),8,-10,-16,34*[inhibitor],43*[inhibitor],0,95,-2,98
CC(=O)c1cn(C2OC(CO)C3OC(C)(C)OC32)c(=O)n(C)c1=O (centres undefined),-6,x,-2,x,x,-13,x,x,x
CC1CCC2C(=O)N(c3ccccc3OC(=O)c3ccccc3F)C(=O)C2C1 (centres undefined),-3,6,1,143*,127,-5,95,-5,101
Oc1ccc(Br)cc1CNc1cnc2ccccc2c1,27,-2,-7,103,98,11,x,x,x
Cc1ccc(NC(=O)c2cc3c(s2)CCCC3)cc1S(=O)(=O)Nc1ccccc1Cl,5,1,17,133*,111,18,95,-5,102
c1ccc(Nc2nc(-c3ccccn3)cs2)cc1,-15,3,25,112,109,11,x,x,x
O=C(NNc1cc(Cl)ccc1Cl)c1c(F)cccc1Cl,4,25,-5,129*,124,4,108,5,106

# Screening results deposited in PubChem by several laboratories.
